Measured values from ChEMBL document CHEMBL1255247, “Induction of L1 and L2 beta-lactamases of Stenotrophomonas maltophilia” (2008).
≈ marks a conversion by molar mass, not a printed value. Calls of active or inactive are those of the source. No cut-off for these calls is given here.

What was measured:
[1] = system: Stenotrophomonas maltophilia; assay: Antibacterial activity against Stenotrophomonas maltophilia isolate KJ deficient in L2 beta lactamase gene by Etest; format: functional
[2] = system: Stenotrophomonas maltophilia; assay: Antibacterial activity against Stenotrophomonas maltophilia isolate KJ deficient in L1 beta lactamase gene at 50 ug/ml; format: functional, organism-based
[3] = system: Stenotrophomonas maltophilia; assay: Antibacterial activity against Stenotrophomonas maltophilia isolate KJ by Etest; format: functional
[4] = system: Stenotrophomonas maltophilia; assay: Ratio of induction of xylE gene expression in Stenotrophomonas maltophilia isolate KJ deficient in L1 beta lactamase gene to induction of xylE gene expression in Stenotrophomonas maltophilia isolate KJ deficient in L2 beta lactamase gene assessed as catechol 2,3-dioxygenase activity at 50 ug/ml; format: functional
[5] = system: Stenotrophomonas maltophilia; assay: Antibacterial activity against Stenotrophomonas maltophilia isolate KJ deficient in L1 beta lactamase gene by Etest; format: functional
[6] = system: Stenotrophomonas maltophilia; assay: Antibacterial activity against Stenotrophomonas maltophilia isolate KJ deficient in L2 beta lactamase gene at 50 ug/ml; format: functional, organism-based
[7] = system: Stenotrophomonas maltophilia; assay: Antibacterial activity against Stenotrophomonas maltophilia isolate KJ deficient in L2 beta lactamase gene at 8 ug/ml; format: functional, organism-based
[8] = system: Stenotrophomonas maltophilia; assay: Ratio of induction of xylE gene expression in Stenotrophomonas maltophilia isolate KJ deficient in L1 beta lactamase gene to induction of xylE gene expression in Stenotrophomonas maltophilia isolate KJ deficient in L2 beta lactamase gene assessed as catechol 2,3-dioxygenase activity at 8 ug/ml; format: functional
How it was run: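 xylE reporter (C23O) assay in L1- or L2-knockout mutants of strain KJ. Overnight cultures diluted to OD450 0.15 and grown 0.5 h at 37°C, then exposed to β-lactam inducer, by default for 2.5 h. C23O activity measured in intact cells with OD450 recorded. Specific activity is nmol substrate converted/min per A450 unit. At least three repeats.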

[9] = system: Stenotrophomonas maltophilia; assay: Antibacterial activity against Stenotrophomonas maltophilia isolate KJ deficient in L1 beta lactamase gene at 16 ug/ml; format: functional, organism-based
[10] = system: Stenotrophomonas maltophilia; assay: Ratio of induction of xylE gene expression in Stenotrophomonas maltophilia isolate KJ deficient in L1 beta lactamase gene to induction of xylE gene expression in Stenotrophomonas maltophilia isolate KJ deficient in L2 beta lactamase gene assessed as catechol 2,3-dioxygenase activity at 16 ug/ml; format: functional
[11] = system: Stenotrophomonas maltophilia; assay: Induction of xylE gene expression in Stenotrophomonas maltophilia isolate KJ deficient in L2 beta lactamase gene assessed maximum catechol 2,3-dioxygenase activity at 1 ug/ml; format: functional, organism-based
How it was run: (§1)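 xylE (catechol 2,3-dioxygenase) reporter induction in the L1 or L2 knockout of strain KJ. Overnight cultures were diluted to OD450 0.15 and grown 0.5 h at 37°C, then exposed to β-lactam inducer (default 50 μg/ml, 2.5 h). C23O activity was read in intact cells with OD450. 1 U = 1 nmol substrate/min; specific activity is U per A450 unit. Each experiment was run ≥3 times.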

[12] = system: Stenotrophomonas maltophilia; assay: Induction of xylE gene expression in Stenotrophomonas maltophilia isolate KJ deficient in L1 beta lactamase gene assessed maximum catechol 2,3-dioxygenase activity at 1 ug/ml; format: functional, organism-based; how it was run: as §1
[13] = system: Stenotrophomonas maltophilia; assay: Induction of xylE gene expression in Stenotrophomonas maltophilia isolate KJ deficient in L2 beta lactamase gene assessed maximum catechol 2,3-dioxygenase activity at 50 ug/ml after 2.5 hrs; format: functional, organism-based; how it was run: as §1
[14] = system: Stenotrophomonas maltophilia; assay: Induction of xylE gene expression in Stenotrophomonas maltophilia isolate KJ deficient in L1 beta lactamase gene assessed maximum catechol 2,3-dioxygenase activity at 50 ug/ml after 3 hrs; format: functional, organism-based; how it was run: as §1

Row | SMILES | MIC [1] | Activity [2] | MIC [3] | Ratio [4] | MIC [5] | Activity [6] | Activity [7] | Ratio [8] | Activity [9] | Ratio [10] | Activity [11] | Activity [12] | Activity [13] | Activity [14]
1 | CC1(C)S[C@@H]2[C@H](NC(=O)[C@H](N)c3ccccc3)C(=O)N2[C@H]1C(=O)O [AMPICILLIN] | > 2050 µg/mL | inactive | > 2050 µg/mL | 0.9 | > 2050 µg/mL | inactive |  |  |  |  |  |  |  | 
2 | C[C@H]1[C@H](NC(=O)/C(=N\OC(C)(C)C(=O)O)c2csc(N)n2)C(=O)N1S(=O)(=O)O [AZTREONAM] |  |  | > 2050 µg/mL |  | > 2050 µg/mL |  | Active | 7.9 |  |  |  |  |  | 
3 | CC1(C)S[C@@H]2[C@H](NC(=O)C(C(=O)O)c3ccccc3)C(=O)N2[C@H]1C(=O)O (some centres undefined) [CARBENICILLIN] | 64 µg/mL (≈ 169 µM) | inactive | 1020 µg/mL (≈ 2710 µM) | 3.4 | 1020 µg/mL (≈ 2710 µM) | inactive |  |  |  |  |  |  |  | 
4 | CO/N=C(\C(=O)N[C@@H]1C(=O)N2C(C(=O)[O-])=C(C[N+]3(C)CCCC3)CS[C@H]12)c1csc(N)n1 [CEFEPIME] | 4 µg/mL (≈ 8.32 µM) |  | 64 µg/mL (≈ 133 µM) |  | 64 µg/mL (≈ 133 µM) |  |  |  |  |  |  |  |  | 
5 | CCN1CCN(C(=O)N[C@@H](C(=O)N[C@@H]2C(=O)N3C(C(=O)O)=C(CSc4nnnn4C)CS[C@H]23)c2ccc(O)cc2)C(=O)C1=O [CEFOPERAZONE] | 64 µg/mL (≈ 99.1 µM) |  | 128 µg/mL (≈ 198 µM) |  | 32 µg/mL (≈ 49.6 µM) |  |  |  | Active | 1.4 |  |  |  | 
6 | CO/N=C(\C(=O)N[C@@H]1C(=O)N2C(C(=O)O)=C(COC(C)=O)CS[C@H]12)c1csc(N)n1 [CEFOTAXIME] | 128 µg/mL (≈ 281 µM) | inactive | 256 µg/mL (≈ 562 µM) | 3.2 | 128 µg/mL (≈ 281 µM) | inactive |  |  |  |  |  |  |  | 
7 | CO[C@@]1(NC(=O)Cc2cccs2)C(=O)N2C(C(=O)O)=C(COC(N)=O)CS[C@@H]21 [CEFOXITIN] | 1020 µg/mL (≈ 2400 µM) | inactive | 1020 µg/mL (≈ 2400 µM) | 0.2 | 128 µg/mL (≈ 299 µM) | inactive |  |  |  |  |  |  |  | 
8 | CO/N=C(\C(=O)N[C@@H]1C(=O)N2C(C(=O)O)=C(CSc3nc(=O)c(O)nn3C)CS[C@H]12)c1csc(N)n1 [CEFTRIAXONE] | 128 µg/mL (≈ 231 µM) | inactive | 256 µg/mL (≈ 462 µM) | 5.5 | 128 µg/mL (≈ 231 µM) | inactive |  |  |  |  |  |  |  | 
9 | CO/N=C(\C(=O)N[C@@H]1C(=O)N2C(C(=O)O)=C(COC(N)=O)CS[C@H]12)c1ccco1 [CEFUROXIME] | 1020 µg/mL (≈ 2410 µM) | inactive | 2050 µg/mL (≈ 4830 µM) | 2.4 | 1020 µg/mL (≈ 2410 µM) | inactive |  |  |  |  | Active | Active | Active | Active
10 | C[C@@H](O)[C@H]1C(=O)N2C(C(=O)O)=C(SCCNC=N)C[C@H]12 [IMIPENEM ANHYDROUS] | > 32 µg/mL |  | > 32 µg/mL |  | 8 µg/mL (≈ 26.7 µM) |  |  |  |  |  |  |  |  | 
11 | C[C@@H](O)[C@H]1C(=O)N2C(C(=O)O)=C(S[C@@H]3CN[C@H](C(=O)N(C)C)C3)[C@H](C)[C@H]12 [MEROPENEM] | > 32 µg/mL |  | > 32 µg/mL |  | 0.5 µg/mL (≈ 1.3 µM) |  |  |  |  |  |  |  |  | 
12 | CCN1CCN(C(=O)N[C@@H](C(=O)N[C@@H]2C(=O)N3[C@@H]2SC(C)(C)[C@@H]3C(=O)O)c2ccccc2)C(=O)C1=O [PIPERACILLIN] | 512 µg/mL (≈ 989 µM) | inactive | 1020 µg/mL (≈ 1980 µM) | 1.7 | 256 µg/mL (≈ 495 µM) | inactive |  |  |  |  |  |  |  | 
